The assay addresses T1, human ERO1α (Homo sapiens, UniProt Q96HE7, C104A/C131A/C166A).
T1 sequence (Q96HE7 22-468 C104A/C131A/C166A): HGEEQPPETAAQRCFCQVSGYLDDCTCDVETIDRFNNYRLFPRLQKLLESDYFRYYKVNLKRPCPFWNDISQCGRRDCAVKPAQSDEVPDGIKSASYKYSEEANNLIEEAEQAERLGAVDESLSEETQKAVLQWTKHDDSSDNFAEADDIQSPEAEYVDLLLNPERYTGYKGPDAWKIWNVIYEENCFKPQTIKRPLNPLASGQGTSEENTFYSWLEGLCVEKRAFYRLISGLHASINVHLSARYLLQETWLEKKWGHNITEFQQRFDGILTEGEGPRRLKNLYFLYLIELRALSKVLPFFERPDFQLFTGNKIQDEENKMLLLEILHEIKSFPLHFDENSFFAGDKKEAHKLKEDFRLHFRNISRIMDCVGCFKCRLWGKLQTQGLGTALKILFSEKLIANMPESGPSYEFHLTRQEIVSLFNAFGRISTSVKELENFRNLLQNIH
Put plainly: Recombinant ERO1α enzyme assay. The class given is biochemical. To be noted: up to 200 µM; FAD covalent modifiers. The procedure, abridged:
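Hyperactive human ERO1α (a.a. 22-468, C104A/C131A/C166A) and human PDI (a.a. 18-479) were used, each at 0.0625 mg/mL, with rising test compound concentrations. Activity was quantified by Amplex Red. Data are mean ± S.D. of 3 independent experiments, each run in triplicate.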

As for `N[C@@H]1C[C@H]1c1ccccc1` (racemic) [tranylcypromine], the “inhibition of ERO1α activity, concentration-response” value is recorded as “did not inhibit”.

For the origin of these results see publication PMC9312093 (ACS Bio & Med Chem Au, 2022).
